Bioassay records from PubChem.
Rows were chosen to be rich in hits. Some 1.3% of all compounds tested hit in one or more screens of this group.
SDO1 yeast rescue = growth rescue of sdo1-depleted yeast, primary screen, S. cerevisiae, bone marrow failure model; S. cerevisiae sdo1-depleted JHY4D growth rescue, OD600 30 h; active compounds read high; pdr5 snq2 efflux-pump mutant strain; z-score at 10 µM; actives 0.21% (n = 140,000);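 active means z-score above 3 at both the 24 hr and the 30 hr optical density reads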;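 further: z-score against mean and SD of all compound wells on the same plate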
Yeast life ext = compounds extending yeast replicative lifespan, primary screen, S. cerevisiae, OD615; S. cerevisiae growth with nicotinamide; deaD strain in restrictive glucose medium; inhibition of the nicotinamide effect, % at 10 µM; actives 0.68% (n = 130,000);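 active means inhibition above a set limit, placed 3 SD over the median of all compounds, cut at about 26% in these data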;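 further: 0% = nicotinamide-treated wells and 100% = cells grown without nicotinamide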
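assay system = DeaD-strain S. cerevisiae | measured by = absorbance at 615 nm | probe or stimulus = nicotinamide 1.5 mM | buffer or medium = CSMM-D glucose medium, restrictive | times = 48 h at 30 °C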
Yeast growth inh = growth inhibitors of yeast BB579 in restrictive medium, primary screen, yeast lifespan-shortening project, S. cerevisiae | inhibition, % at 10 µM | AID 804, 2007 | OD615, 48 h | actives 0.51% (n = 140,000);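 active means inhibition above a set limit, 3 SD over the mean compound inhibition, cut at about 44% in these data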
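Test system: DeaD yeast strain BB579 / Buffer or medium: restrictive glucose-based CSMM-D medium / Doses: single 10 µM dose / Schedule: 4 h cell preincubation, 48 h compound exposure, 30 °C humidified / Technique: culture absorbance at 615 nm / Controls: amphotericin B positive control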
Efa HMGR inh = inhibitors of E. faecalis class II HMGR, primary screen, biochemical, Enterococcus faecalis | actives 0.41% (n = 190,000) | inhibition, % at 10 µM | purified E. faecalis HMGR, NADPH absorbance 340 nm kinetic | HMG-CoA reductase (Enterococcus faecalis, mvaE);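 active means inhibition above a set limit, the median over all tested compounds plus 3 SD, cut at about 9.5% in these data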;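 further: enzyme runs in reverse so mevalonate oxidation gives rising NADPH absorbance; 0% = complete reaction with DMSO and 100% = background rate lacking mevalonate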
Numbers without * were called inactive.

`COCCn1c(C)cc(C(=O)COc2ccc(C)nc2[N+](=O)[O-])c1C` gave Efa HMGR inh 13*.
`CC1=CN2C(=N)/C(=C/c3ccc([N+](=O)[O-])o3)C(=O)N=C2S1` gave SDO1 yeast rescue -1.5, Yeast life ext 33*, Yeast growth inh 20 and Efa HMGR inh -1.
COc1ccccc1CNC(=O)c1cc2c(=O)[nH]c3ccccc3c2n1C was read as Efa HMGR inh -3.
Screening O=C1CC(N2CCN(c3ccc(F)cc3)CC2)C(=O)N1Cc1cccs1 (centres undefined) returned SDO1 yeast rescue 0.01, Yeast life ext -8, Yeast growth inh -61 and Efa HMGR inh 0.
COc1ccc(S(=O)(=O)n2oc(=O)cc2-c2ccccc2)cc1OC was read as SDO1 yeast rescue -0.65, Yeast life ext 18, Yeast growth inh 57* and Efa HMGR inh -2.
`Cc1ccc(-c2[nH]nc(N)c2N=Nc2cccc(Cl)c2C)cc1` gave SDO1 yeast rescue -2.6, Yeast life ext -9, Yeast growth inh -41 and Efa HMGR inh 5.
Screening Cc1cc(C)nc(SCc2cc(=O)c(OC(=O)c3ccc(Cl)c([N+](=O)[O-])c3)co2)n1 returned SDO1 yeast rescue 0.02, Yeast life ext 30*, Yeast growth inh -21 and Efa HMGR inh 0.
Screening Clc1ccc(COc2ccccc2CNCc2cccnc2)cc1 returned SDO1 yeast rescue 0.77, Yeast life ext 49*, Yeast growth inh -14 and Efa HMGR inh -4.
CCC(=O)n1nc(-c2ccco2)nc1N was read as SDO1 yeast rescue 0.38, Yeast life ext -16, Yeast growth inh -12 and Efa HMGR inh -8.
Screening Cn1nnnc1SCc1csc(C2C(C#N)=C(N)OC3=C2C(=O)CCC3)c1 (centres undefined) returned Efa HMGR inh -3.
Screening Cc1ccc(Cl)c(OCC(=O)OCC(=O)NC2CCCc3ccccc32)c1 (centres undefined) returned SDO1 yeast rescue 0.18, Yeast life ext 1, Yeast growth inh -27 and Efa HMGR inh 13*.
O=C(On1c(-c2ccccc2)nc2ccccc2c1=O)c1ccco1 was read as SDO1 yeast rescue -0.4, Yeast life ext -35, Yeast growth inh -28 and Efa HMGR inh -4.
For CN(C)c1ccc(C(=O)c2ccccc2C(=O)O)c(O)c1 the results were SDO1 yeast rescue 1.2, Yeast life ext 0, Yeast growth inh -5 and Efa HMGR inh -8.
For Nc1[nH]nc2nc3ccccc3cc12 the results were Efa HMGR inh 10*.
`COC(=O)c1cc2c(C)[nH]c(C)c2cc(C(=O)OC)c1=O` gave SDO1 yeast rescue 2.4, Yeast life ext -1, Yeast growth inh -10 and Efa HMGR inh -4.
For C/C(=N/NC(=O)c1cc(O)c(O)c(O)c1)c1ccc([N+](=O)[O-])cc1 the results were Efa HMGR inh 21*.
`N#CCC(=O)Nc1ccc(C(F)(F)F)cc1N1CCOCC1` gave Efa HMGR inh 3.
`O=C(OCn1ncc(Cl)c(Cl)c1=O)c1cccc(C(F)(F)F)c1` gave SDO1 yeast rescue -2.7, Yeast life ext -13, Yeast growth inh 62* and Efa HMGR inh -1.
For CCOC(=O)Cc1csc(NC(=O)COc2cccc(C)c2)n1 the results were Efa HMGR inh 18*.
Screening CCn1c(COc2ccc3c(c2)CCCC3)nnc1SCC(=O)Nc1ccc(C(=O)OC)cc1 returned SDO1 yeast rescue -0.14, Yeast life ext 5, Yeast growth inh -9 and Efa HMGR inh -4.
Screening O=C(COC(=O)CNC(=O)c1sc2ccccc2c1Cl)Nc1cc(Cl)cc(Cl)c1 returned Efa HMGR inh -2.
Screening CC[n+]1c(/C=C2\C=C(C)CC(C)(C)C2)sc2ccccc21 returned SDO1 yeast rescue -1, Yeast life ext 40*, Yeast growth inh -15 and Efa HMGR inh -3.
Screening CCOC(=O)C(C(C)C)C(N)Cc1ccc(F)cc1 (centres undefined) returned Efa HMGR inh 2.
For COc1cccc(N2C(=O)c3ccncc3C2=O)c1 the results were SDO1 yeast rescue 0.67, Yeast life ext 4, Yeast growth inh -84 and Efa HMGR inh 0.
`COc1ccc(C(=O)C(CN2CCOCC2)c2ccccc2)cc1` (centres undefined) gave SDO1 yeast rescue -1.5, Yeast life ext 61*, Yeast growth inh -53 and Efa HMGR inh 3.
For CCOC(=O)/C(C#N)=C/c1cc2ccc(C)cc2nc1Cl the results were SDO1 yeast rescue -0.95, Yeast life ext 32*, Yeast growth inh -7 and Efa HMGR inh -4.
`CC1(C(=O)Nc2nnc(C(C)(C)C)s2)Cc2ccccc2C(=O)O1` (centres undefined) gave SDO1 yeast rescue -0.9, Yeast life ext 3, Yeast growth inh -6 and Efa HMGR inh -2.
For COc1ccccc1N1C(=O)c2cccc3c(C(=O)O)ccc(c23)C1=O the results were SDO1 yeast rescue 0.56, Yeast life ext -9, Yeast growth inh 15 and Efa HMGR inh -4.
Cc1ccc(S(=O)(=O)/N=C(/Nc2ccc3[nH]c(=O)[nH]c3c2)c2ccc(F)cc2)cc1 was read as Efa HMGR inh -1.
CCOC(=O)C(=Cc1cc(=O)c(OC)co1)C(=O)OCC was read as SDO1 yeast rescue -1.1, Yeast life ext 35*, Yeast growth inh -16 and Efa HMGR inh 2.
`O=c1c2ccccc2sn1-c1ccccc1` gave SDO1 yeast rescue -1.9, Yeast life ext 41*, Yeast growth inh -7 and Efa HMGR inh -3.
For CCOC(=O)N1CCN(Cc2nc(N)nc(Nc3ccc(C)cc3C)n2)CC1 the results were Efa HMGR inh -1.
`COc1cccc(-n2nnnc2S(C)(=O)=O)c1` gave SDO1 yeast rescue -1.4, Yeast life ext 18, Yeast growth inh 74* and Efa HMGR inh 1.
For Cn1c(=O)c2c(nc(Br)n2CC(=O)c2cccs2)n(C)c1=O the results were SDO1 yeast rescue 0.05, Yeast life ext 36*, Yeast growth inh -82 and Efa HMGR inh 1.
Screening CN(C)C(CNC(=S)Nc1cccc(Cl)c1)c1ccccc1 (centres undefined) returned Efa HMGR inh -3.
`COc1cccc(Oc2cn[nH]c2-c2ccc(OC)cc2O)c1` gave SDO1 yeast rescue -2.5, Yeast life ext -22, Yeast growth inh -21 and Efa HMGR inh -1.
`COc1cc(CO)ccc1OCc1nnnn1-c1ccc(C)cc1` gave Efa HMGR inh -4.
Screening CN1CCN(/N=C/c2nc(-c3ccccc3Cl)n3ccccc23)CC1 returned SDO1 yeast rescue 0.83, Yeast life ext -3, Yeast growth inh -12 and Efa HMGR inh -6.
Screening O=C(N/N=C/c1ccsc1)c1ccc2ccccc2n1 returned Efa HMGR inh -4.
Screening Oc1c(Br)cc(Cl)cc1C=Nc1ccccc1Br returned SDO1 yeast rescue -0.02, Yeast life ext 16, Yeast growth inh 65* and Efa HMGR inh 1.
